According to article PMC12086512 (Protein Science : A Publication of the Protein Society, 2025):

Tests used:
[1] = system: His‐p67C (p67 residues 572–651); experiment: ELISA, binding to immobilized p67C; set-up: species or system Theileria parva; details: 50 nM antibody
Outline: (§1)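 Proteins coated overnight at 4°C in PBS: full-length C-His p67 (Expi293, Ni-NTA), p67 fragments (E. coli BL21(DE3), GST/6xHis fusion, glutathione resin, TEV cleavage where needed), ubiquitin or BSA. Fab detected with HRP anti-FLAG, IgG with HRP anti-Fc. Eight washes with PBS/0.25% Tween 20 between steps. TMB 2 min, stopped with 1.0 M phosphoric acid, A450 read.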

ubiquitin = experiment: ELISA, negative control protein ubiquitin; assay type: binding; details: serial dilutions of Fab
Outline: as §1

bovine serum albumin = experiment: ELISA, negative control protein BSA; assay type: binding; details: serial dilutions of Fab
Outline: as §1

full‐length p67 = experiment: ELISA, binding to full-length p67; set-up: species or system Theileria parva; details: 50 nM antibody
Outline: as §1

p67^1 (residues 572–612) = experiment: ELISA, binding to p67^1; set-up: species or system Theileria parva; details: 50 nM antibody
Outline: as §1

T. parva sporozoites = experiment: In vitro sporozoite neutralization assay with bovine PBMCs; assay type: cell-based, Theileria parva; details: exact values not determined due to incomplete fitting

B1: Fab B11: phage-derived synthetic human Fab binding p67C, neutralizes T. parva sporozoites (antibody, V domains shown)
VH: EVQLVESGGGLVQPGGSLRLSCAASGFNISSSSIHWVRQAPGKGLEWVASISPYYSSTSYADSVKGRFTISADTSKNTAYLQMNSLRAEDTAVYYCARGPGYAMDYWGQGTLVTVSS
VL: DIQMTQSPSSLSASVGDRVTITCRASQSVSSAVAWYQQKPGKAPKLLIYSASSLYSGVPSRFSGSRSGTDFTLTISSLQPEDFATYYCQQYYYAPITFGQGTKVEIK
- Binding to p67C [1]: bound
- Binding to control protein ubiquitin (ubiquitin): no detectable binding
- Binding to control protein bovine serum albumin (bovine serum albumin): no detectable binding
- Binding to full-length p67 (full‐length p67): bound
- Binding to p67^1 (p67^1 (residues 572–612)): bound
- Fold less neutralizing potency than IgGs B11 and 21.4 (T. parva sporozoites): roughly 10 fold
